For assay [1], the system named is SW-1736. The assay is described as follows: Cytotoxicity against human SW1736 cells after 96 hrs by SRB assay. Format: functional, cell-based. The settings on record: SW-1736, 96 h. In a few lines: (§1)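 Monolayer cells grown in RPMI 1640 with 10% heat-inactivated FBS and penicillin/streptomycin at 37 °C, 5% CO2. Cells were seeded and, after 24 h, exposed to serial dilutions (0–30 µM; DMSO or DMF ≤0.5% final) for 96 h. They were then fixed with 10% TCA at 4 °C, stained with 0.4% SRB and dissolved in 10 mM Tris, with absorbance read at 570 nm. IC50 comes from semi-log dose–response curves of survival versus untreated controls, from ≥3 independent experiments.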
On the technique in general: Sulforhodamine B stains cellular protein and so reports cell mass.

In assay [2] the test system is HCT-116. Put plainly: Cytotoxicity against human HCT116 cells after 96 hrs by SRB assay. Format: functional, cell-based. The settings on record: HCT-116, 96 h. An outline of the steps: as §1
The subject of assay [3] is 8505C. The assay is described as follows: Cytotoxicity against human 8505C cells after 96 hrs by SRB assay. Format: functional, cell-based. An outline of the steps: as §1
For assay [4], the system named is SW480. Put plainly: Cytotoxicity against human SW480 cells after 96 hrs by SRB assay. Format: functional, cell-based. The settings on record: SW480, 96 h. An outline of the steps: as §1
Assay [5] has as its system A2780. The assay is described as follows: Cytotoxicity against human A2780 cells after 96 hrs by SRB assay. The format is functional, cell-based. The settings on record: A2780, 96 h. In a few lines: as §1
Assay [6] relates to FaDu. Put plainly: Cytotoxicity against human FADU cells after 96 hrs by SRB assay. The format is functional, cell-based. In a few lines:
as §1

Assay [7] is described as follows: Cytotoxicity against human Liposarcoma cells after 96 hrs by SRB assay. Format: functional, cell-based. In a few lines:
as §1

Assay [8] relates to DLD-1. Put plainly: Cytotoxicity against human DLD1 cells after 96 hrs by SRB assay. The settings on record: DLD-1, 96 h. Format: functional, cell-based. In a few lines: as §1
The test system of assay [9] is HT-29. The assay is described as follows: Cytotoxicity against human HT-29 cells after 96 hrs by SRB assay. The settings on record: HT-29, 96 h. The format is functional, cell-based. In a few lines:
as §1

The subject of assay [10] is A-431. The assay is described as follows: Cytotoxicity against human A431 cells after 96 hrs by SRB assay. Format: functional, cell-based. The settings on record: A-431, 96 h. An outline of the steps: as §1
Assay [11] in a line: Cytotoxicity against human 518A2 cells after 96 hrs by SRB assay. The format is functional, cell-based. The settings on record: 518A2, 96 h. In a few lines:
as §1

In assay [12] the test system is MCF7. Put plainly: Cytotoxicity against human MCF7 cells after 96 hrs by SRB assay. Format: functional, cell-based. The settings on record: MCF7, 96 h. In a few lines:
as §1

For assay [13], the system named is A549. Put plainly: Cytotoxicity against human A549 cells after 96 hrs by SRB assay. The format is functional, cell-based. The settings on record: A549, 96 h. An outline of the steps:
as §1

Assay [14] is described as follows: Cytotoxicity against human A253 cells after 96 hrs by SRB assay. The format is functional, cell-based. The settings on record: A253, 96 h. An outline of the steps: as §1
Assay [15] concerns HCT-8. Put plainly: Cytotoxicity against human HCT8 cells after 96 hrs by SRB assay. The settings on record: HCT-8, 96 h. Format: functional, cell-based. In a few lines:
as §1

Assay [16] relates to 518A2. Put plainly: Growth inhibition of human 518A2 cells at 30 uM after 96 hrs by SRB assay. The format is functional, cell-based. In a few lines:
(§2)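 Same SRB set-up: RPMI 1640 with 10% FBS at 37 °C, 5% CO2, and a 96 h exposure starting 24 h after seeding (DMSO or DMF ≤0.5% final). Percent viable cells relative to untreated controls is read at 30 µM, the top concentration of the 0–30 µM dilution series. Cells were fixed with TCA, stained with SRB and read at 570 nm; ≥3 independent experiments.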

The test system of assay [17] is 8505C. Put plainly: Growth inhibition of human 8505C cells at 30 uM after 96 hrs by SRB assay. The format is functional, cell-based. In a few lines: as §2
The subject of assay [18] is DLD-1. Put plainly: Growth inhibition of human DLD1 cells at 30 uM after 96 hrs by SRB assay. Format: functional, cell-based. An outline of the steps:
as §2

For assay [19], the species on record is Homo sapiens. Put plainly: Growth inhibition of human Liposarcoma cells at 30 uM after 96 hrs by SRB assay. Format: functional. An outline of the steps: as §2

Active and inactive are the calls of the source. The rule behind the calls is not given here.

Experimental findings from ChEMBL document CHEMBL1159047, “Synthesis and biological evaluation of antitumour-active betulin derivatives” (Bioorg Med Chem, 2010) are described below.

For the compound `C=C(C)[C@@H]1CC[C@]2([C@@H]3O[C@H]3C(=O)N(CC)CC)CC[C@]3(C)[C@H](CC[C@@H]4[C@@]5(C)CC[C@H](OC(C)=O)C(C)(C)[C@@H]5CC[C@]43C)[C@@H]12`, the IC50 came to 2.7 µM in assay [1]; 2.3 µM in assay [2]; 8.3 µM in assay [3]; 6 µM in assay [4]; 4.7 µM in assay [5]; 5.9 µM in [6]. Besides, the IC50 is 7.7 µM in assay [7]; 7.9 µM in assay [8]; 9.6 µM in [9]; 4.3 µM in assay [10]; 7 µM in assay [11]; 4.6 µM in [12]. The concentration for half-maximal inhibition (IC50) in [13] stood at 5.6 µM; in [14] it was 3.5 µM; in assay [15], 2.7 µM.

For the compound `CCOC(=O)CC(=O)C[C@H]1O[C@@H]2[C@@H]3[C@H]4CC[C@@H]5[C@@]6(C)CC[C@H](OC(C)=O)C(C)(C)[C@@H]6CC[C@@]5(C)[C@]4(C)CC[C@@]31CCC2(C)C`, the IC50 in [1] amounted to 11.3 µM; in [2], 7 µM; in [3], 8.9 µM; in [4], 5.8 µM; in assay [5], 4.7 µM; in [6], 7 µM. Besides, the IC50 in assay [7] worked out at 10.5 µM; in assay [8], 7.2 µM; in assay [9] it was 13.2 µM; in [10], 9.8 µM; in assay [11], 10.4 µM; in assay [12], 9.2 µM. Further, the figures for the IC50 in [13], in assay [14] and in assay [15] were 5.2 µM, 10.9 µM and 6.1 µM, respectively.

With `C=C(C)[C@@H]1CC[C@]2(C(=O)CC(=O)OCC)CC[C@]3(C)[C@H](CC[C@@H]4[C@@]5(C)CC[C@H](OC)C(C)(C)[C@@H]5CC[C@]43C)[C@@H]12`, the IC50 in assay [1] amounted to 7.2 µM; in [2], 3.6 µM; in assay [3] it was 7.9 µM; in assay [4], 5.9 µM; in [5] it was 4.3 µM; in assay [6] it was 6.5 µM. In addition, the IC50 in [7] amounted to 6.4 µM; in [8], 7.9 µM; in assay [9], 4.1 µM; in assay [10], 3.9 µM; in assay [11], 6.3 µM; in assay [12], 4.7 µM. Further, the IC50 came out at 5.3 µM in [13], 7.4 µM in [14] and 4.1 µM in assay [15].

`C=C(C)[C@@H]1CC[C@]2(C(=O)O)CC[C@]3(C)[C@H](CC[C@@H]4[C@@]5(C)CC[C@H](O)C(C)(C)[C@@H]5CC[C@]43C)[C@@H]12` [BETULINIC ACID] registered an IC50 in [7] of 9.7 µM.

Consider `C=C(C)[C@@H]1CC[C@]2([C@H](O)[C@H]3C=CC(=O)O3)CC[C@]3(C)[C@H](CC[C@@H]4[C@@]5(C)CC[C@H](OC(C)=O)C(C)(C)[C@@H]5CC[C@]43C)[C@@H]12`, for which the IC50 amounted to 14.7 µM in [1]; 8.5 µM in assay [2]; 17 µM in [3]; 12.8 µM in assay [4]; 8.8 µM in [5]; 12.3 µM in [6]. In addition, the IC50 was found to be 15.9 µM in assay [7]; 16.3 µM in assay [8]; 29.9 µM in [9]; 8.9 µM in assay [10]; 16.5 µM in assay [11]; 12.5 µM in assay [12]. Also, the results for the IC50 in [13], in assay [14] and in assay [15] were 17 µM, 15.7 µM and 14.7 µM, respectively.

Turning to `C=C(C)[C@@H]1CC[C@]2(C(=O)[C@H]3CCOC3=O)CC[C@]3(C)[C@H](CC[C@@H]4[C@@]5(C)CC[C@H](OC(C)=O)C(C)(C)[C@@H]5CC[C@]43C)[C@@H]12` (mixture of isomers), the IC50 in assay [1] turned out to be 6.2 µM; in [2], 6.2 µM; in assay [3] it was 9.2 µM; in assay [4], 9.6 µM; in assay [5] it was 6.4 µM; in [6] it was 5.8 µM. In addition, the concentration for half-maximal inhibition (IC50) in assay [7] worked out at 10 µM; in assay [8], 9.5 µM; in assay [9] it was 14.8 µM; in assay [10], 7.3 µM; in assay [11] it was 9.5 µM; in assay [12], 7.7 µM. For the same compound, the IC50 was determined as 5.5 µM in [13], 7 µM in assay [14] and 7.8 µM in assay [15].

Take `C=C(C)[C@@H]1CC[C@]2(C(=O)CC(=O)OCC)CC[C@]3(C)[C@H](CC[C@@H]4[C@@]5(C)CC[C@H](OC(C)=O)C(C)(C)[C@@H]5CC[C@]43C)[C@@H]12`: the IC50 in [1] came to 2.3 µM; in [2], 2.4 µM; in assay [3], 2.3 µM; in [4] it was 2.2 µM; in assay [5], 1.8 µM; in assay [6] it was 3 µM. Also, the IC50 was determined as 2.2 µM in [7]; 3.9 µM in assay [8]; 12 µM in assay [9]; 2.6 µM in assay [10]; 2.5 µM in assay [11]; 6.8 µM in assay [12]. Moreover, the figures for the IC50 in assay [13], in assay [14] and in assay [15] were 2.2 µM, 2.2 µM and 3 µM, respectively.

Take `C=C(C)[C@@H]1CC[C@]2([C@H](O)CC(=O)CC(=O)OCC)CC[C@]3(C)[C@H](CC[C@@H]4[C@@]5(C)CC[C@H](OC)C(C)(C)[C@@H]5CC[C@]43C)[C@@H]12`: the IC50 in assay [1] stood at 13.8 µM; in [2], 14.6 µM; in assay [3] it was 17.6 µM; in assay [4] it was 15.3 µM; in assay [5] it was 12.1 µM; in [6], 16.2 µM. The IC50 in assay [7] is 17.8 µM; in assay [8], 14 µM; in assay [9], 16.8 µM; in assay [10], 20.7 µM; in [11], 19.4 µM; in assay [12] it was 20.7 µM. Besides, the IC50 in assay [13] came out at 14.6 µM; in assay [14], 17 µM; in assay [15] it was 12.5 µM.

Turning to `C=C(C)[C@@H]1CC[C@]2([C@H](O)CC(=O)CC(=O)OCC)CC[C@]3(C)[C@H](CC[C@@H]4[C@@]5(C)CC[C@H](OC(C)=O)C(C)(C)[C@@H]5CC[C@]43C)[C@@H]12`, the IC50 in assay [1] amounted to 10.6 µM; in assay [2] it was 13 µM; in assay [3], 9.6 µM; in [4], 13 µM; in assay [5] it was 9.1 µM; in [6], 10.5 µM. The IC50 in assay [7] was 9 µM; in assay [8], 9.3 µM; in [9], 18.5 µM; in [10], 16.1 µM; in assay [11], 11.6 µM; in assay [12], 13.9 µM. Besides, the IC50 in [13] came out at 16.8 µM; in [14] it was 10 µM; in [15], 11.3 µM.

Turning to `CCOC(=O)C[C@H]1O[C@@H]2[C@@H]3[C@H]4CC[C@@H]5[C@@]6(C)CC[C@H](OC(C)=O)C(C)(C)[C@@H]6CC[C@@]5(C)[C@]4(C)CC[C@@]31CCC2(C)C`, the IC50 in [1] stood at 25.9 µM; in [2], 9.3 µM; in assay [4] it was 17.3 µM; in [5], 11.9 µM; in assay [6], 24.7 µM; in [9], 16.7 µM. For the same compound, the IC50 in [10] worked out at 22.6 µM; in assay [12], 27.1 µM; in assay [13] it was 21.9 µM; in assay [14], 25.1 µM; in assay [15] it was 12 µM. The “growth inhibition (GI)” value in assay [16], in [17], in assay [18] and in assay [19] was “inactive” in each case.

As usually defined, the IC50 is the concentration at which inhibition is half-maximal. Low values mean higher potency, high ones lower potency.
